Screening data deposited in PubChem BioAssay by several laboratories.
Compounds with a hit are over-represented: about 1.6% of the library has one in this group of screens.
PABP polyA inh – blocks human PABP binding to poly(A) RNA; P11940; fluorescence polarization; calls only at 35 µM; actives 1% (n = 290,000); AID 2014;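 further: calls also rest on retests at 20 µM and on dose response follow-up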
RBBP9 inhibitor – inhibitors of human serine hydrolase RBBP9; actives 0.2% (n = 220,000); O75884; recombinant RBBP9, FP-Rh probe fluorescence polarization; AID 1515; inhibition, % at 7.94 µM;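 active means inhibition above the campaign mean of all tested compounds plus 3 SD, cut at about 14% in these data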;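 further: plate controls were DMSO wells with RBBP9 for no effect and wells lacking RBBP9 protein for full effect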
Target sequence (O75884 whole entry, looked up): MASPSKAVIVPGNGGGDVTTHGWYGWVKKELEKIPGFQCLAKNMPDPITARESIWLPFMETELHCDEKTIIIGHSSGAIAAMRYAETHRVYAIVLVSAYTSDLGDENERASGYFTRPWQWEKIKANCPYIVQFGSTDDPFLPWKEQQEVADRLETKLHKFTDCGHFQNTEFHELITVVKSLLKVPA
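Assay system: recombinant human RBBP9; Reagent: Serine-hydrolase probe FP-Rh, 375 nM pre-mixing; Doses: 7.94 µM single dose, 0.794% DMSO; Incubation: 30 min then 45 min, 25 °C; Detection: fluorescence polarization (mP), excitation 525 nm, emission 598 nm; Evaluation: percent inhibition from mP, scaled between DMSO and no-protein wells.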
eIF4H FP inh – inhibitors of RNA binding by human eIF4H. eIF4H fluorescence polarization binding assay. AID 2012. actives 0.94% (n = 290,000). Q15056. inhibition, % at 35 µM;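 further: calls also rest on retests at 20 µM and on dose response follow-up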
PABP1 MLLE inh – inhibitors of microRNA-mediated deadenylation, human PABP1 MLLE binding | actives 0.36% (n = 360,000) | GST-MLLE / FITC-PAM2 fluorescence polarization | inhibition, % at 20 µM | AID 588489 | P11940; in the data active means inhibition above about 35%, passing the limit was not always enough;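 further: plate controls were DMSO wells with GST-MLLE for no effect and wells lacking GST-MLLE protein for full effect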
TCR-CD3 inh – blocks the human TCR-CD3 interaction | TAMRA-labeled TCR probe fluorescence, biochemical | inhibition, % at 9.4 µM | actives 0.37% (n = 360,000); in the data active means inhibition above about 19%;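 further: recombinant mutant TCR 2C K166C tagged with TAMRA read by polarization; 0% = receptor in buffer alone and 100% = receptor with positive control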
BSA TAMRA ctr – counter-screen for TCR-CD3 interaction inhibitors: BSA probe | AID 652035 | shares compounds with TCR-CD3 inh | actives 10% (n = 1,200) | inhibition, % at 9.4 µM | TAMRA-labeled BSA probe fluorescence counterscreen; in the data active means inhibition above about 23%;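 further: 0% = buffer low control and 100% = reference high control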
TCR-CD3 inh conf – confirmation of human TCR-CD3 interaction inhibitors | actives 48% (n = 1,200) | TAMRA-labeled TCR probe fluorescence binding assay | inhibition, % at 9.4 µM | AID 652036 | shares compounds with TCR-CD3 inh; in the data active means inhibition above about 19%
Starred values were filed as active, the others as inactive; i = inactive; ? = inconclusive; . = not tested or not shown; + = active, no number. Unless noted, how the calls were made is not given here.

SMILES | PABP polyA inh | RBBP9 inhibitor | eIF4H FP inh | PABP1 MLLE inh | TCR-CD3 inh | BSA TAMRA ctr | TCR-CD3 inh conf
c1cc(-c2ccsc2)n2ccnc2c1 | . | . | . | 7 | -2 | . | .
O=S(=O)(c1ccc2nc(-c3ccccc3)[nH]c2c1)N1CCN(c2ccc(Cl)cc2)CC1 | i | -8 | -9 | 3 | 38* | -5 | 10
O=C(NCc1ccccc1)[C@@H]1CCCN1C(=O)[C@H]1CCCN1C(=O)c1ccc(Cl)cc1 | . | . | . | . | -3 | . | .
O=c1oc2ccccc2c2oc3cc(O)c(O)cc3c12 | + | 5 | 101* | 19 | 21* | -3 | 31*
CCn1c2ccc(C)cc2c2n[nH]c(=S)nc21 | i | . | 1 | 20 | -8 | . | .
CCOC(=O)C1=CCC(c2ccccc2C)N(S(=O)(=O)c2ccc(C)cc2)C1 (stereo not given) | . | . | . | -12 | -6 | . | .
O=C(CCNC(=O)c1ccccc1Cl)NNC(=O)c1ccccc1O | . | . | . | 14 | 23* | -16 | 18
O=C(NCC1CCCO1)c1nn2c(C(F)(F)F)cc(-c3ccco3)nc2c1Cl (stereo not given) | i | . | 2 | 60 | -11 | . | .
O=C(NCc1ccco1)C(=O)NN=Cc1ccccc1O | . | . | . | . | 2 | . | .
COC(=O)c1cccc2c([N+](=O)[O-])c(NC(C)=O)cc(C(=O)OC)c12 | . | . | . | . | 7 | . | .
CO[C@@H]1[C@H](O)CC[C@]2(O)CN(c3ccccc3)[C@](C)([C@H](O)CC=C(C)C)[C@@H]12 | . | . | . | . | -3 | . | .
CNc1ccc(Br)cc(C(=O)/C=C/c2ccc(OC)cc2OC)c1=O | i | -5 | 40 | -46 | 19* | -5 | 8
COC(=O)C1=C(O)/C(=C\c2ccc(OCC(=O)Nc3ccccc3OC)cc2)N=C1C | i | . | 31 | -2 | 7 | . | .
Cc1ccccc1SCC(=O)NNC(=O)c1ccccc1O | i | . | 18 | 9 | 21* | -19 | 20*
Cc1ccc(S(=O)(=O)N2CCC(=O)N(C(CO)C(C)C)CC2)cc1 (stereo not given) | i | 4 | -7 | -5 | 103* | -3 | -3
Cc1cc(NC(=O)CCc2c[nH]c3ccccc23)ccc1Nc1cccnc1 | . | . | . | . | 6 | . | .
CN(CCC#N)C(=O)COC(=O)c1c2c(nc3ccccc13)/C(=C/c1ccco1)CC2 | i | -4 | 95* | -5 | 52* | -14 | 32*
COC(=O)c1ccccc1NC(=S)NC(=O)c1ccc2c(c1)OCO2 | i | . | -5 | 42* | 45* | -1 | -1
O=C1C=CC(=O)c2c(O)c(CO)c(CO)c(O)c21 | . | . | . | 140 | 78* | -3 | 59*
C=CCNC(=S)NNC(=O)c1cc(O)ccc1O | i | 5 | 7 | -5 | 38* | -10 | 23*
O=C(CC1CCCC1)N[C@@H](Cc1cccnc1)C(=O)N1CCC[C@H]1C(=O)NC1CCCC1 | . | . | . | . | -4 | . | .
CCOC(=O)COc1cccc2c(=O)n(CC(N)=O)ccc12 | i | -7 | -2 | 8 | 6 | . | .
Cc1oc2cc(O)ccc2c(=O)c1-c1ccccc1 | i | -8 | -1 | 4 | 3 | . | .
COCCCNC(=O)C[C@@H]1C[C@@]2(C(=O)OC)CC(C)(C)CC=C2N(Cc2ccccc2)C1=O | . | . | . | . | -5 | . | .
C[C@H](CO)N1C[C@H](C)[C@@H](CN(C)C(=O)Cc2ccccc2)OCc2cn(nn2)CCCC1=O | . | . | . | . | 1 | . | .
SMILES | PABP polyA inh | RBBP9 inhibitor | eIF4H FP inh | PABP1 MLLE inh | TCR-CD3 inh | BSA TAMRA ctr | TCR-CD3 inh conf
Oc1ccc(/C=N/N=C/c2ccc(O)cc2)cc1 | i | 5 | 8 | -1 | 2 | . | .
O=c1c2ccccc2nc(COc2ccccc2)n1/N=C/c1ccc(O)cc1O | i | -7 | -4 | 14 | 21* | -9 | 21*
CCOC(=O)C1=C(CC)Nc2ccccc2N=C1NC(=O)Nc1ccc(Cl)c(Cl)c1 | i | -28 | -11 | 0 | 79* | 20 | 54*
Cc1cc2cc(CNC(=O)C(C)Oc3ccccc3)ccc2n1C (stereo not given) | + | -6 | 73 | 26 | 45* | 4 | 4
COc1ccccc1NC(=O)c1c(Nc2ccccc2C)sc(C(=O)Nc2cccc(Cl)c2)c1N | i | -22 | -9 | -13 | 21* | 6 | 12
Cc1onc(-c2ccccc2)c1C(=O)N1CCN(C(=O)C(=O)c2cccc(C(F)(F)F)c2)CC1 | . | . | . | . | 5 | . | .
CCn1c(SCC(=O)c2ccc(O)c(O)c2)nnc1-c1ccccc1OC | i | -7 | 6 | -1 | 29* | -1 | 31*
COc1ccc(CCC(=O)NNC(=O)Nc2ccc(OC)c(OC)c2)cc1 | i | . | 4 | 9 | -1 | . | .
O=C(NC(=S)NNC(=O)c1cccs1)c1ccccc1 | i | . | 10 | 22 | 22* | 1 | 25*
O=C(N/N=C/c1c(O)ccc2ccccc12)c1ccc(Br)o1 | i | . | -17 | -54 | 26* | -13 | 22*
CN(CCC#N)c1ccc(/C=C(\C#N)c2ccccn2)cc1 | i | -1 | ? | -15 | 81* | 4 | 11
CCOC(=O)c1sc2nc(C)cc(C)c2c1N | i | -7 | -6 | 3 | 7 | . | .
CCOC(=O)CS(=O)(=O)c1nc(-c2ccccc2)cc(C(F)(F)F)n1 | i | -9 | -4 | 21 | 22* | 1 | 0
O=C(C(=O)N1CCC(CNS(=O)(=O)c2ccc(C(F)(F)F)cc2)CC1)c1cccs1 | . | . | . | . | -6 | . | .
COC(=O)[C@]12C[C@H](CC(=O)N3CCSCC3)C(=O)N(Cc3ccccc3)C1=C[C@H](C(C)(C)C)O[C@@H]2C | . | . | . | . | -8 | . | .
CCN(CC)c1ccc(C(=O)c2ccccc2C(=O)O)c(O)c1 | i | 0 | 44 | 15 | 40* | 56* | 36*
c1cc(-c2ccoc2)n2ccnc2c1 | . | . | . | 47* | 25* | 19 | 16
O=C(C(=O)N1CCC(CNS(=O)(=O)c2ccccc2OC(F)(F)F)CC1)c1cc2ccccc2o1 | . | . | . | . | -7 | . | .
O=C(Nc1cccc(C(F)(F)F)c1)c1cc[n+]([O-])cc1 | i | . | -8 | -1 | -5 | . | .
C[C@H](CO)N1C[C@H](C)[C@@H](CN(C)C(=O)Nc2ccc(C(F)(F)F)cc2)Oc2ccc(NC(=O)Nc3ccc(C(F)(F)F)cc3)cc2C1=O | . | . | . | 6 | 76* | 25* | 48*
Cc1ccc2c(CC(=O)NNC(=O)c3ccccc3O)coc2c1 | . | . | . | 12 | 20* | -11 | 21*
CCCCc1c(-c2ccccc2OC)ncn1Cc1ccc(F)c(F)c1 | . | . | . | . | 9 | . | .
C=C1[C@H](C)CN(S(=O)C(C)(C)C)[C@H]1CCO (stereo not given in full) | . | . | . | . | -4 | . | .
CCCCCC(=O)NC(=S)NC1C2CC3CC(C2)CC1C3 (stereo not given) | i | 6 | 2 | 25 | 35* | 2 | 29*
O=C1NC(=O)C2(N1)C(=O)c1cccc3cccc2c13 (stereo not given) | . | . | . | i | 61* | 37* | 31*
COc1ccc(CNC(=O)[C@@H](Cc2ccccc2)NC(=O)[C@H]2O[C@@H](n3ccc(=O)[nH]c3=O)[C@H](O)[C@@H]2O)cc1 | . | . | . | . | 10 | . | .
